Screening results: PubChem, The Scripps Research Institute Molecular Screening Center
A selection: hits, their analogues and other compounds. The true share with any hit is near 3.7%.
TAAR1 antagonist = human TAAR1 antagonism; 1.5% of 360,000 active; CHO RD-HGA16 TAAR1, Fluo-8 calcium fluorescence, antagonist; AID 624466; inhibition, % at 3 µM; Q96RJ0;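 active means inhibition above a per-plate cutoff, the mean inhibition of test compounds on that plate plus 3 SD, cut at about 49% in these data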;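 further: 0% = DMSO plus EC80 beta-PEA response and 100% = DMSO alone without agonist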
Target sequence (Q96RJ0 whole entry, looked up): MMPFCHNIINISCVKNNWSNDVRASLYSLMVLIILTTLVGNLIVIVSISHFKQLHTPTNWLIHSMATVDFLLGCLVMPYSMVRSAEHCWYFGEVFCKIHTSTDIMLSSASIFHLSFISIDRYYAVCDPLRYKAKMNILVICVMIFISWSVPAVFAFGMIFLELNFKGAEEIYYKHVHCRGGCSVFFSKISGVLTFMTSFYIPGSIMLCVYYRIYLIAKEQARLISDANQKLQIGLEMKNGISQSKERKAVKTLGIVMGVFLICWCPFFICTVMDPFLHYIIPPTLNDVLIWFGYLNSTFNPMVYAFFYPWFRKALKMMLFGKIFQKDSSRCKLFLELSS
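test system = CHO RD-HGA16 cells bearing hTAAR1 | replication = singlicate | controls = DMSO-only wells and EC80 β-PEA-stimulated wells | reagent = EC80 β-phenethylamine stimulus | read-out basis = percent inhibition of PEA-evoked calcium signal, max/basal emission ratio | schedule = seeding 17-24 h prior, 75-min 37 °C, 30-min RT dye loading | signal = kinetic Fluo-8 calcium fluorescence measurement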
rCAG binder = r(CAG) repeat RNA binding; TO-PRO-1 dye displacement fluorescence; inhibition, % at 3 µM; 1.3% of 370,000 active;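 active means inhibition above the plate cutoff, the mean of all test compounds on that plate plus 3 SD, cut at about 35% in these data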;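 further: 0% = DMSO alone and 100% = 100 µM mitoxantrone as full dye displacement; higher means more dye released from RNA so lower well fluorescence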
HCV NS3 hel inh = HCV NS3 helicase inhibition. NS3 helicase DNA unwinding, Cy5 molecular beacon fluorescence. inhibition, % at 10.9 µM. 0.56% of 290,000 active;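 active means inhibition above the mean of all tested compounds plus 3 SD, set per campaign, cut at about 35% in these data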;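 further: 0% = DMSO wells and 100% = thioflavine S control wells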
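System: HCV NS3 helicase fragment; control set: DMSO and thioflavine S; technique: Cy5 fluorescence at 0 and 60 min, beacon hairpin quenching; reagent: beacon DNA duplex substrate plus ATP; replicates: singlicate; schedule: 1 h reaction at 25 °C, ATP-initiated; medium: MOPS buffer pH 6.5 with MgCl2, DTT, Tween20, BSA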
TAAR1 ag = agonists of human TAAR1. Q96RJ0. CHO RD-HGA16 TAAR1, Fluo-8 calcium fluorescence; vehicle wells 0%, saturating PEA agonist 100%. activation, % at 3 µM. 0.99% of 360,000 active. AID 624467;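 active means activation above the mean activation of all test compounds in the run plus 3 SD, cut at about 38% in these data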
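Test system: RD-HGA16 (CHO) cells co-expressing Gα16 and hTAAR1 | Doses: Single dose, 3 µM | Schedule: 17-24 h seeding, 75 min 37 °C dye, 30 min RT | Evaluation: % activation from peak over basal fluorescence ratio, DMSO-to-PEA scaled | Technique: Kinetic Fluo-8 calcium fluorescence | Benchmarks: Low control DMSO, high control PEA (EC100)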
HCV core dimer = HCV core protein dimerization inhibition. TR-FRET GST/Flag-core106 dimerization, 1536-well. inhibition, % at 5 µM. 0.33% of 300,000 active. AID 1899;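 active means inhibition above the mean of all tested compounds plus 3 SD, set per screening campaign, cut at about 45% in these data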
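System: GST/Flag-tagged HCV core106 proteins. Incubation: compound-protein-antibody incubation 4 h at 22.5 °C. Technique: HTRF with 340 nm excitation, 617/671 nm emission. Medium: KF-containing HEPES buffer, pH 7.45, DTT, CHAPS, BSA. Read-out: inhibition (%) from 671 over 617 nm ratio. Also added: Eu(K)-anti-GST 90 ng/mL plus XL665-anti-Flag 1 µg/mL.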
NS3 hel confirm = HCV NS3 helicase inhibition, confirmation assay; shares compounds with HCV NS3 hel inh; NS3 helicase DNA unwinding, Cy5 molecular beacon fluorescence; inhibition, % at 10.9 µM; 31% of 1,600 active;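 active means inhibition above the mean of all tested compounds plus 3 SD, cutoff set per campaign, cut at about 36% in these data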
DNA FID counter = intercalator displacement, NS3 helicase counter-screen; shares compounds with HCV NS3 hel inh; DNA fluorescent intercalator displacement, fluorescence; inhibition, % at 7.9 µM; 4% of 1,600 active; in the data active means inhibition above about 37%;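 further: 0% = vehicle and 100% = reference compound; higher means more displacement of ethidium bromide from the DNA hairpin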
* = called active by the depositor.

`Cc1cc(C(=O)CSc2nnnn2-c2ccccc2)c(C)n1-c1ccc2c(c1)OCO2` gave TAAR1 antagonist -22, rCAG binder 7, HCV NS3 hel inh 37*, TAAR1 ag -1, HCV core dimer 15, NS3 hel confirm 5 and DNA FID counter -14.
For NCC(O)COCCC12CC3CC(CC(C3)C1)C2 (configuration not stated) the results were TAAR1 antagonist -5, rCAG binder 6, HCV NS3 hel inh 3, TAAR1 ag 12 and HCV core dimer -4.
For COCCn1c(C)cc(C2=NNC(=Nc3ccc(Cl)cc3Cl)SC2)c1C the results were TAAR1 antagonist 18, rCAG binder 29, HCV NS3 hel inh 37*, TAAR1 ag -1, HCV core dimer 25, NS3 hel confirm 22 and DNA FID counter -5.
COc1ccc(C2C(C(=O)N3CCN(c4ccccc4Cl)CC3)CC(=O)N2c2ccc(OC)cc2)cc1 (configuration not stated) was read as rCAG binder 4.
For O=C(CSc1nc2[nH]c(=O)cc(O)c2s1)Nc1cc(Cl)cc(Cl)c1 the results were TAAR1 antagonist -14, rCAG binder 28, HCV NS3 hel inh 27, TAAR1 ag 1 and HCV core dimer 9.
`CN(C)c1ccc(C=Nc2ccc(N(C)C)cc2)cc1` gave TAAR1 antagonist 0, rCAG binder 14, HCV NS3 hel inh 37*, TAAR1 ag 4, HCV core dimer -79, NS3 hel confirm 5 and DNA FID counter 17.
For Cc1ccc(NS(=O)(=O)c2ccc3c(c2)CCN3C(=O)CCC(=O)O)cc1Cl the results were TAAR1 antagonist -11, rCAG binder 20, HCV NS3 hel inh 48*, TAAR1 ag 1, HCV core dimer -5, NS3 hel confirm 23 and DNA FID counter -30.
Cc1c(NC(=O)CN2C(=O)NC3(CCCC3)C2=O)c(=O)n(-c2ccccc2)n1C was read as TAAR1 antagonist -17, rCAG binder 0, HCV NS3 hel inh 36*, TAAR1 ag 0, HCV core dimer -2, NS3 hel confirm -4 and DNA FID counter 16.
COCCCN1CCC2(CCC(c3ccccc3)CC2)C1=O (configuration not stated) was read as rCAG binder -1.
C=CCn1c(SCc2nc3sc(C(=O)O)c(C)c3c(=O)[nH]2)nnc1-c1ccccc1 was read as TAAR1 antagonist 3, rCAG binder 11, HCV NS3 hel inh 41*, TAAR1 ag 6, HCV core dimer -7, NS3 hel confirm -8 and DNA FID counter 6.
For COc1ccccc1C(=O)NC1CCCCN(Cc2ccccc2C)C1=O (configuration not stated) the results were rCAG binder -2.
C=CCNc1nc2ccccc2nc1NS(=O)(=O)c1ccc(Cl)cc1 was read as TAAR1 antagonist 3, rCAG binder 33, HCV NS3 hel inh 36*, TAAR1 ag 1, HCV core dimer 2, NS3 hel confirm 32 and DNA FID counter -25.
For Cc1ccc(S(=O)(=O)NN2C(=O)/C(=C/c3cccn3C)SC2=S)cc1 the results were HCV NS3 hel inh 50*, HCV core dimer 0, NS3 hel confirm 60* and DNA FID counter 8.
O=C(Nc1ccccc1N1CCOCC1)c1cccnc1Cl was read as TAAR1 antagonist -16, rCAG binder -2, HCV NS3 hel inh 53*, TAAR1 ag 0, HCV core dimer 0, NS3 hel confirm -18 and DNA FID counter -4.
CCCCCCCCN1CCS(=O)(=O)N(Cc2ccc(F)cc2)C(C(=O)OC)C1 (configuration not stated) was read as rCAG binder 2.
`O=c1cc(O)nc(SCc2ccccc2)n1-c1ccc(F)cc1` gave TAAR1 antagonist 9, rCAG binder 23, HCV NS3 hel inh 59*, TAAR1 ag 3, HCV core dimer 8, NS3 hel confirm -2 and DNA FID counter -22.
`CC(=O)O[C@@H]1CCC[C@@]2(C(=O)N(Cc3ccccc3)c3ccc(-c4c(C)noc4C)cc32)[C@H]1NC(=O)CCc1ccccc1` gave rCAG binder 9.
For CC(COc1cccc([N+](=O)[O-])c1)CN1CCC(C(O)(c2ccccc2)c2ccccc2)CC1 (configuration not stated) the results were rCAG binder 4.
`COc1cccc(C(=O)N[C@@H](CC(C)C)C(=O)N2CCC[C@H]2C(=O)NCc2ccccc2)c1` gave TAAR1 antagonist -11, rCAG binder -2 and TAAR1 ag -1.
For COC(=O)c1cc(N=Cc2c(O)c3ccccc3oc2=O)cc(C(=O)OC)c1 the results were HCV NS3 hel inh 40*, HCV core dimer -8, NS3 hel confirm 4 and DNA FID counter 10.
`CCOC(=O)C1(Cc2cccc(Cl)c2)CCCN(C(=O)c2ccoc2C)C1` (configuration not stated) gave TAAR1 antagonist -36, rCAG binder -8, HCV NS3 hel inh 44*, TAAR1 ag -2, NS3 hel confirm -7 and DNA FID counter -53.
`Cc1cccc(Nc2nnc(SC/C(O)=C(\C#N)c3nc4ccccc4[nH]3)s2)c1C` gave TAAR1 antagonist 19, rCAG binder 26, HCV NS3 hel inh 48*, TAAR1 ag 4, HCV core dimer 34, NS3 hel confirm -9 and DNA FID counter -17.
For CCCCc1nnn2c1C1c3cc(-c4cccnc4)ccc3CCN1C(=O)C2 (configuration not stated) the results were TAAR1 antagonist -27, rCAG binder 3 and TAAR1 ag -1.
Screening O=C(Cn1cnc2ccccc2c1=O)NCCC(=O)N1CCN(Cc2ccccc2)CC1 returned TAAR1 antagonist 3, rCAG binder -5, HCV NS3 hel inh 38*, TAAR1 ag 10, HCV core dimer 0, NS3 hel confirm -19 and DNA FID counter -5.
Cc1cc(C)n2nc(CCc3ccccc3)nc2n1 was read as TAAR1 antagonist -7, rCAG binder -3, HCV NS3 hel inh 23, TAAR1 ag 12 and HCV core dimer 5.
`Cc1ccc(S(=O)(=O)N2[C@@H](c3ccc(Cl)cc3)C(C(=O)O)=CC[C@H]2c2cccc(Cl)c2)cc1` gave TAAR1 antagonist -9, rCAG binder 13, TAAR1 ag 1 and HCV core dimer 2.
